Assay results from ChEMBL document CHEMBL3872285, “Discovery of a Potent, Selective, and Orally Available PI3Kδ Inhibitor for the Treatment of Inflammatory Diseases” (ACS Med Chem Lett, 2017).

What was measured:
[1] = molecular target: T1, Phosphatidylinositol 4,5-bisphosphate 3-kinase catalytic subunit delta isoform (Homo sapiens, UniProt O00329); test: Inhibition of PI3Kdelta in human THP1 cells assessed as reduction in MCSF-stimulated akt phosphorylation at Thr308 preincubated for 30 mins followed by MCSF stimulation for 3 mins by ELISA; assay type: cell-based, THP-1
T1 sequence (O00329 whole entry): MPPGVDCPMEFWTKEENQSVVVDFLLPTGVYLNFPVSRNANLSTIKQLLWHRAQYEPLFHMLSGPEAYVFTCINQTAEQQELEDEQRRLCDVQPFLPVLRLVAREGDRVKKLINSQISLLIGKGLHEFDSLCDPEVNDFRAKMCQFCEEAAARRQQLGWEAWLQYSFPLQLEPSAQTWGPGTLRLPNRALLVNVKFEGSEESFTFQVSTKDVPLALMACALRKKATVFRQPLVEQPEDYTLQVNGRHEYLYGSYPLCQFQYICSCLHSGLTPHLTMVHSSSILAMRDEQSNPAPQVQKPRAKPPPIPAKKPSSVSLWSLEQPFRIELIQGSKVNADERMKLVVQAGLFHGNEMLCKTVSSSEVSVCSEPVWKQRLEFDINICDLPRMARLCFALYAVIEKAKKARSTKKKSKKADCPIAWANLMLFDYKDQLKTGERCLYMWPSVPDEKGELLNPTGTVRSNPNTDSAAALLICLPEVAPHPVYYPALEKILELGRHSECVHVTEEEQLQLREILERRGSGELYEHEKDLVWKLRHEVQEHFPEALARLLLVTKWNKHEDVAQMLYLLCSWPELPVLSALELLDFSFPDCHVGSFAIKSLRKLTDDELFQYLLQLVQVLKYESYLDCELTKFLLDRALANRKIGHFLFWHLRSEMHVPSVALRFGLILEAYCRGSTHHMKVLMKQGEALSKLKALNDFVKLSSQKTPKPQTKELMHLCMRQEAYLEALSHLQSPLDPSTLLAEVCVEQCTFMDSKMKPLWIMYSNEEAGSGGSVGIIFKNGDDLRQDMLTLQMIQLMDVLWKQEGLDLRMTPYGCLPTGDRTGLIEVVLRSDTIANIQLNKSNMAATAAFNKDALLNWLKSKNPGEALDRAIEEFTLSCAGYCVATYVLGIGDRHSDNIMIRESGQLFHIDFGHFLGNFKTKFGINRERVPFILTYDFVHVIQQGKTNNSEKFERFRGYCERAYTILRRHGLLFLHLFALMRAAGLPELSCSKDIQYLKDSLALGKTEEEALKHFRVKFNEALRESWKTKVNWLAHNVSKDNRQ
Summary of the method: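 THP-1 cells exposed to compound for 30 min, then stimulated with MCSF at EC80 for 3 min; lysates assayed by ELISA for pAkt (Thr308).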

[2] = Drug metabolism in rat liver microsomes assessed as disappearance of parent compound at 5 uM after 30 mins in presence of NADPH by UPLC-MS/MS analysis
[3] = molecular target: PI3-kinase p110-delta/p85-alpha (Homo sapiens, UniProt O00329); test: Inhibition of full length recombinant human N-terminal His6-tagged PI3K p110delta/human p85alpha expressed in baculovirus infected sf21 cells using PIP2 as substrate preincubated for 30 mins followed by substrate addition by HTRF assay
[4] = Drug metabolism in human liver microsomes assessed as disappearance of parent compound at 5 uM after 30 mins in presence of NADPH by UPLC-MS/MS analysis
[5] = Clearance in Wistar rat at 1 mg/kg, iv; conditions: in vivo
[6] = Apparent volume of distribution in Beagle dog at 1 mg/kg, iv through bolus administration; assay type: ADME, organism-based, Canis lupus familiaris; conditions: in vivo, read-out: Vz
[7] = AUC in Wistar rat at 1 mg/kg, iv; assay type: ADME, organism-based; conditions: in vivo
Summary of the method: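 Wistar rats received a single 1 mg/kg intravenous dose. Plasma samples were collected and AUC was calculated from them, along with half-life, clearance and steady-state volume of distribution. Values are means of two animals (n=2).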

[8] = AUC in Beagle dog at 1 mg/kg, iv through bolus administration; assay type: ADME, organism-based, Canis lupus familiaris; conditions: in vivo
[9] = Half life in Wistar rat at 1 mg/kg, iv; assay type: ADME, organism-based; conditions: in vivo
[10] = Clearance in Beagle dog at 1 mg/kg, iv through bolus administration; conditions: in vivo
[11] = Oral bioavailability in Wistar rat at 1 mg/kg administered via gavage; assay type: ADME, organism-based; conditions: in vivo
[12] = Half life in Beagle dog at 1 mg/kg, iv through bolus administration; assay type: ADME, organism-based, Canis lupus familiaris; conditions: in vivo
[13] = Apparent volume of distribution in Wistar rat at 1 mg/kg, iv; assay type: ADME, organism-based; conditions: in vivo, read-out: Vz
[14] = Volume of distribution at steady state in Wistar rat at 1 mg/kg, iv; assay type: ADME, organism-based; conditions: in vivo, read-out: Vdss
Rattus norvegicus [15] = test: In vivo inhibition of PI3Kdelta in Wistar rat assessed as reduction in ConA-induced increase in plasma IL2 production administered through oral gavage 1 hr prior to ConA measured 90 mins post ConA challenge by ELISA; assay type: functional; conditions: read-out: ID50 (the source's name)
Rattus norvegicus [16] = test: Anti-inflammatory activity in Brown Norway rat assessed as reduction in OVA-induced eosinophil infilteration to bronchoalveolar lavage administered orally bid 1 hr prior to OVA challenge on day 14 and 6 hrs post OVA challenge on day 21 measured 24 hrs post last OVA challenge by microscopic method; assay type: functional; conditions: po, read-out: ID50 (the source's name)

PI3-kinase p110-delta/p85-alpha, sequence (P27986 whole entry, one chain of several): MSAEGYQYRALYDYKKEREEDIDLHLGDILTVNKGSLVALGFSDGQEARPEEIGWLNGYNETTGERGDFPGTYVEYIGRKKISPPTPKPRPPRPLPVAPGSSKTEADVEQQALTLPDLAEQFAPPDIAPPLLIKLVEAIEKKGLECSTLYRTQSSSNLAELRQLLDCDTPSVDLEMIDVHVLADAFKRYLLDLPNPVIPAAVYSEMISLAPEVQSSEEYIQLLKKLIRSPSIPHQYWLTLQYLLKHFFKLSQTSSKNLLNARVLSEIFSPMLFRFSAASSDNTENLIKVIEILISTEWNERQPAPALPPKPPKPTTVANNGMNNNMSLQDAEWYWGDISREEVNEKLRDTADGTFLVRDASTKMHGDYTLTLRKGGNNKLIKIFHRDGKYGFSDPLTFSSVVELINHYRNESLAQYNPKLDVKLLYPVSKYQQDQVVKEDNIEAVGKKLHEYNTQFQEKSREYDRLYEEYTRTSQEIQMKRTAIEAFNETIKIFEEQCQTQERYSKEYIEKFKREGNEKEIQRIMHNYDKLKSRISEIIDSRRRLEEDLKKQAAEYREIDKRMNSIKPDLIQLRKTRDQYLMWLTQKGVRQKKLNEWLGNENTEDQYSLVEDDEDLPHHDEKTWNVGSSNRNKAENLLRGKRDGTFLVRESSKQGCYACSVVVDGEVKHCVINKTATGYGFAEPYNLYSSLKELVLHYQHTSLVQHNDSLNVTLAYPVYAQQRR

| SMILES | IC50 [1] | metabolised at 0.5 h, 5 µM [2] | IC50 [3] | metabolised at 0.5 h, 5 µM [4] | other results |
| --- | --- | --- | --- | --- | --- |
| Cc1ccn2nc([C@H](C)Nc3ncnc(N)c3C#N)n(-c3ccccc3)c(=O)c12 | 1.6 nM | 44% | 1.1 nM | 80% |  |
| N#Cc1c(N)ncnc1N1CCC[C@H]1c1nn2cccc2c(=O)n1-c1ccccc1 | 6.6 nM | 46% | 4.6 nM | 48% |  |
| Cc1ccn2nc(C(C)n3cnc4c(N)ncnc43)n(-c3ccccc3)c(=O)c12 (stereo not given) |  |  | 75 nM |  |  |
| C[C@H](Nc1ncnc2[nH]ccc12)c1nn2cccc2c(=O)n1-c1ccccc1 | 150 nM | 44% | 52 nM | 49% |  |
| N#Cc1c(N)ncnc1NC(CC(F)(F)F)c1nn2cccc2c(=O)n1-c1ccccc1 (stereo not given) | 1600 nM |  | 610 nM |  |  |
| C[C@H](Nc1ncnc(N)c1F)c1nn2cccc2c(=O)n1-c1ccccc1 | 210 nM |  | 73 nM |  |  |
| C[C@H](Nc1ncnc(N)c1C#N)c1nn2ccc(CO)c2c(=O)n1-c1ccccc1 | 35 nM | 7% | 4.3 nM | 23% |  |
| C[C@H](Nc1ncnc2[nH]cnc12)c1nn2cccc2c(=O)n1-c1ccccc1 | 7 nM | 18% | 10 nM | 30% |  |
| Cc1ccc2c(=O)n(-c3ccccc3)c([C@H](C)Nc3ncnc(N)c3C#N)nn12 | 11 nM | 54% | 8.8 nM | 82% |  |
| C[C@H](Nc1ncnc(N)c1C#N)c1nn2ccnc2c(=O)n1-c1ccccc1 | 210 nM | 14% | 57 nM | 23% |  |
| C[C@H](Nc1cc(N)ncn1)c1nn2cccc2c(=O)n1-c1ccccc1 |  |  | 1200 nM |  |  |
| C[C@H](Nc1ncnc(N)c1C#N)c1nn2c(C#N)ccc2c(=O)n1-c1ccccc1 | 11 nM | 24% | 4 nM | 22% |  |
| N#Cc1c(N)ncnc1NC(CO)c1nn2cccc2c(=O)n1-c1ccccc1 (single isomer, unassigned) | 51 nM | 24% | 13 nM | 31% |  |
| C[C@H](Nc1ncnc(N)c1C#N)c1nn2ccc(C(F)(F)F)c2c(=O)n1-c1ccccc1 |  | 16% | 3 nM | 37% | clearance [5]: 8.6 mL/min/kg; Vd [6]: 1.5 L/kg; AUC [7]: 2040 ng·h/mL; AUC [8]: 3940 ng·h/mL; half-life [9]: 3.3 h; clearance [10]: 4.2 mL/min/kg; bioavailability [11]: 113%; half-life [12]: 4.2 h; Vd [13]: 2.4 L/kg |
| N#Cc1c(N)ncnc1N[C@@H](CCO)c1nn2cccc2c(=O)n1-c1ccccc1 | 16 nM |  | 4.8 nM | 7% | clearance [5]: 36.8 mL/min/kg; AUC [7]: 450 ng·h/mL; half-life [9]: 1.1 h; Vd [14]: 1.6 L/kg |
| N#Cc1c(N)ncnc1NC1(c2nn3cccc3c(=O)n2-c2ccccc2)CC1 |  |  | 3400 nM |  |  |

| SMILES | IC50 [1] | metabolised at 0.5 h, 5 µM [2] | IC50 [3] | metabolised at 0.5 h, 5 µM [4] | other results |
| --- | --- | --- | --- | --- | --- |
| C[C@H](Nc1ncnc(N)c1C(F)(F)F)c1nn2cccc2c(=O)n1-c1ccccc1 |  | 51% | 12 nM | 43% |  |
| C[C@H](Nc1nc(N)nc2[nH]cnc12)c1nn2cccc2c(=O)n1-c1ccccc1 | 6.5 nM | 30% | 3.1 nM | 26% |  |
| CC[C@H](Nc1ncnc2[nH]cnc12)c1nc2cccc(F)c2c(=O)n1-c1ccccc1 [IDELALISIB] |  |  |  |  | ED50 (Rattus norvegicus [15]): 1.6 mg/kg; Vd [6]: 2.5 L/kg; AUC [7]: 512 ng·h/mL; AUC [8]: 924 ng·h/mL; half-life [9]: 0.8 h; ED50 (Rattus norvegicus [16]): 15 mg/kg; bioavailability [11]: 68%; half-life [12]: 1.6 h; Vd [13]: 2.2 L/kg |
| C[C@H](Nc1ncnc(N)c1C#N)c1nn2cc(F)cc2c(=O)n1-c1ccccc1 | 51 nM | 23% | 17 nM | 34% |  |
| C[C@H](Nc1ncnc(N)c1C#N)c1nn2cccc2c(=O)n1-c1ccccc1 |  | 15% |  | 24% | clearance [5]: 43.5 mL/min/kg; AUC [7]: 386 ng·h/mL; half-life [9]: 0.9 h; Vd [14]: 1.9 L/kg |
| Cc1ccccc1-n1c(Cn2cnc3c(N)ncnc32)nn2ccc(C)c2c1=O |  |  | 110 nM |  |  |
| CC[C@H](Nc1ncnc2[nH]cnc12)c1nn2cccc2c(=O)n1-c1ccccc1 |  | 38% | 25 nM | 49% |  |
| C[C@H](Nc1ccnc2ccnn12)c1nn2cccc2c(=O)n1-c1ccccc1 |  | 100% | 60 nM | 86% |  |
| CC[C@@H](Nc1ncnc2[nH]cnc12)c1nn2cccc2c(=O)n1-c1ccccc1 |  | 32% | 1800 nM | 30% |  |
| CC[C@H](Nc1ncnc(N)c1C#N)c1nn2cccc2c(=O)n1-c1ccccc1 | 18 nM | 32% | 11 nM | 32% |  |
| N#Cc1c(N)ncnc1N1CC(F)(F)C[C@H]1c1nn2cccc2c(=O)n1-c1ccccc1 | 370 nM | 30% | 31 nM | 35% |  |
| C[C@H](Nc1ncnc2[nH]cc(F)c12)c1nn2cccc2c(=O)n1-c1ccccc1 | 47 nM | 48% | 9 nM | 58% |  |
| C[C@H](Nc1ncnc(N)c1C#N)c1nn2c(C(F)(F)F)ccc2c(=O)n1-c1ccccc1 | 380 nM |  | 71 nM |  |  |
| C[C@H](Nc1nc(N)nc(N)n1)c1nn2cccc2c(=O)n1-c1ccccc1 | 76 nM | 25% | 91 nM | 33% |  |
| C[C@H](Nc1ncnc(N)c1C#N)c1nn2ccc(F)c2c(=O)n1-c1ccccc1 | 3.8 nM | 9% | 1.1 nM | 13% |  |
